Measured values as given in ChEMBL document CHEMBL4823272 (Eur J Med Chem, 2021).
Activity calls are given as the source filed them. The calls are words filed in the database; no cut-off is given here.

What was measured:
[1] = biological target: T1, Amyloid-beta precursor protein (Homo sapiens, UniProt P05067); assay: Inhibition of human amyloid beta (1 to 40) fibrillization at 100 uM measured every 15 mins by Thioflavin-T fluorescence assay relative to control
SIM-A9 [2] = assay: Induction of phagocytosis in LPS-stimulated mouse SIM-A9 cells assessed as increase in FITC signal measured after 24 hrs by FITC analysis; type: functional, cell-based
Outline: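 SIM-A9 cells given LPS plus compound for 24 h, then FITC-labelled killed E. coli bioparticles at 0.125 mg/mL final for 1 h at 37 °C. Extracellular signal quenched with 0.4% trypan blue. Intracellular FITC read at Ex 494/Em 518. Mean ± SD.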

[3] = biological target: T1, Amyloid-beta precursor protein; assay: Inhibition of human biotinylated amyloid beta (1 to 42) oligomerization measured after 1 hr by ELISA
Outline: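 HFIP/TFA-treated biotinylated Aβ1-42 in DMSO/OFB buffer incubated with compound 1 h at room temperature, stopped with 0.3% Tween 20. Captured on NeutrAvidin-coated plates blocked with OFB-T (pH 7.50), 2 h at 150 rpm. Streptavidin-HRP 1:10,000 for 1 h, TMB/H₂O₂, stopped with 2% H₂SO₄, read at 450 nm. IC50 from 4-parameter logistic fit normalized to DMSO and Tween-20 controls.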

SIM-A9 [4] = assay: Anti-inflammatory activity in LPS-stimulated mouse SIM-A9 cells assessed as downregulation of iNOS expression at 2.7 uM measured after 24 hrs by Western blot analysis; type: functional, cell-based
Outline: (§1)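 SIM-A9 murine microglia in DMEM-F12 with 10% FBS and 5% horse serum, seeded 0.25 × 10⁶ cells/well one day before. Stimulated with 5 ng/mL LPS plus compound for 24 h. Cells lysed in RIPA with protease inhibitors, protein by Micro BCA. Equal protein on SDS-PAGE, PVDF transfer, probed with iNOS, COX-2 and tubulin antibodies (1:1000), HRP chemiluminescence.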

[5] = Drug concentration in CD-1 mouse brain at 5 mg/kg, po measured after 0.5 hrs by LC-MS/MS analysis; type: ADME, organism-based
Outline: (§2)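 Male CD-1 mice dosed 5 mg/kg orally, n = 3 per time point. At 0.5 and 2.5 h, blood taken by cardiac puncture, then transcardial PBS perfusion. Brains homogenized in three volumes of PBS. Samples precipitated with cold acetonitrile, supernatant diluted with two volumes of 0.1% formic acid water, measured by LC-MS/MS. Brain/plasma ratio from these levels.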

SIM-A9 [6] = assay: Anti-inflammatory activity in mouse SIM-A9 cells assessed as inhibition of LPS-induced IL-6 production at 2.7 uM measured after 24 hrs by ELISA; type: functional, cell-based
Outline: (§3)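 SIM-A9 cells seeded 0.25 × 10⁶/well a day ahead, then given 5 ng/mL LPS with compound for 24 h. Supernatants assayed by sandwich ELISA: capture antibody 1:250, detection antibody 1:250, avidin-HRP, TMB, stop with 2 N H₂SO₄. Read at 450 nm, 570 nm correction. Mean ± SD, n = 3.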

[7] = Drug concentration in CD-1 mouse plasma at 5 mg/kg, po measured after 0.5 hrs by LC-MS/MS analysis; type: ADME, organism-based
Outline: as §2

[8] = Ratio of drug concentration in brain to plasma of CD-1 mouse at 5 mg/kg, po after 2.5 hrs; type: ADME, organism-based; details: read-out: BPR
Outline: as §2

[9] = Drug concentration in CD-1 mouse plasma at 5 mg/kg, po measured after 2.5 hrs by LC-MS/MS analysis; type: ADME, organism-based
Outline: as §2

[10] = Ratio of drug concentration in brain to plasma of CD-1 mouse at 5 mg/kg, po after 0.5 hrs; type: ADME, organism-based; details: read-out: BPR
Outline: as §2

[11] = Drug concentration in CD-1 mouse brain at 5 mg/kg, po measured after 2.5 hrs by LC-MS/MS analysis; type: ADME, organism-based
Outline: as §2

SIM-A9 [12] = assay: Anti-inflammatory activity in mouse SIM-A9 cells assessed as inhibition of LPS-induced TNF-alpha production at 2.7 uM measured after 24 hrs by ELISA; type: functional, cell-based
Outline: as §3

SIM-A9 [13] = assay: Anti-inflammatory activity in LPS-stimulated mouse SIM-A9 cells assessed as downregulation of COX-2 expression at 2.7 uM measured after 24 hrs by Western blot analysis; type: functional, cell-based
Outline: as §1

SIM-A9 [14] = assay: Anti-inflammatory activity in mouse SIM-A9 cells assessed as inhibition of LPS-induced NO production at 2.7 uM measured after 24 hrs by Griess reagent based assay; type: functional, cell-based
Outline: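 SIM-A9 cells given 5 ng/mL LPS with compound for 24 h. Conditioned medium mixed with sulfanilamide, then N-naphthyl-ethylenediamine, 5–10 min dark at room temperature. Absorbance at 520–550 nm, NO quantified against a standard curve. n = 3.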

T1 sequence (P05067 whole entry): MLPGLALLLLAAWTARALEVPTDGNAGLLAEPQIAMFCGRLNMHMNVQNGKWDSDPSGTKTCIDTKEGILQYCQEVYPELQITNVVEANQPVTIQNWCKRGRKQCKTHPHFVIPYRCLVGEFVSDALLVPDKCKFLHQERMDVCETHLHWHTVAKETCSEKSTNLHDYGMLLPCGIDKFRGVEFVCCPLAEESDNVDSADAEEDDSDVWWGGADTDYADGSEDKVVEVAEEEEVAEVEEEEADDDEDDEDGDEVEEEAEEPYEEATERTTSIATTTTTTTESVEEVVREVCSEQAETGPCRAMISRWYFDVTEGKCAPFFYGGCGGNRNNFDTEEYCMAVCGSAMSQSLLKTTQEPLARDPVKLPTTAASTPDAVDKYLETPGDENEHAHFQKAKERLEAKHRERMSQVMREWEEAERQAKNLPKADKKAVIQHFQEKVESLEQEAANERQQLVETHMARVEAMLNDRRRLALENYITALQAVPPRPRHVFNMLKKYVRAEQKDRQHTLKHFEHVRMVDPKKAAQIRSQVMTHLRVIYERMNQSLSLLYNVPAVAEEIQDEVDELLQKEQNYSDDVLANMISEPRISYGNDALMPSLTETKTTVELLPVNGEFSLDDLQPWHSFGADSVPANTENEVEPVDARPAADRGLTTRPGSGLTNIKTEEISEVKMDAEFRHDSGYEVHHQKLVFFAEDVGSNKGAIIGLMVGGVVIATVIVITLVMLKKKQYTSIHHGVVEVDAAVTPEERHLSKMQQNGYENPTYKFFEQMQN

Structure (SMILES) | inhibition [1] | IC50 [3] | further results
CNS(=O)(=O)c1cc(C(=O)O)c(NCc2ccco2)cc1Cl | inactive | – | Activity (SIM-A9 [2]): Active
CCNS(=O)(=O)c1cc(C(=O)O)c(NCc2ccco2)cc1Cl | 21.3% | – | –
CCNC(=O)c1cc(C(=O)O)c(NCc2ccco2)cc1Cl | 24.6% | Not Active | –
CNS(=O)(=O)c1cc(C(O)C(F)(F)F)c(NCc2ccco2)cc1Cl (stereo not drawn) | – | Not Active | –
OC(c1ccc(Br)cc1NCc1cscn1)C(F)(F)F (stereo not drawn) | 33% | Not Active | Activity (SIM-A9 [2]): Active
O=C(Nc1ccccc1)c1cc(C(=O)O)c(NCc2ccco2)cc1Cl | 29.4% | Not Active | –
O=C(O)c1cc(S(=O)(=O)NCCc2ccccc2)c(Cl)cc1NCc1ccco1 | inactive | Not Active | –
CNS(=O)(=O)c1cc(C(N)=O)c(NCc2ccco2)cc1Cl | inactive | – | Activity (SIM-A9 [4]): Active; concentration at 0.5 h [5]: 5.2 ng/g; Activity (SIM-A9 [6]): Active; concentration at 0.5 h [7]: 38.2 ng/mL; Kp at 2.5 h [8]: 0.12; concentration at 2.5 h [9]: 29.3 ng/mL; Kp at 0.5 h [10]: 0.14; concentration at 2.5 h [11]: 3.5 ng/g; Activity (SIM-A9 [12]): Active; Activity (SIM-A9 [13]): Active
CN(C)S(=O)(=O)c1cc(C(=O)O)c(NCc2ccco2)cc1Cl | inactive | – | –
CNS(=O)(=O)c1cc(C(=O)O)c(NCC2CCCO2)cc1Cl (stereo not drawn) | 17.5% | – | IC50 ([3]; read-out: IC50): 136 µM
NS(=O)(=O)c1cc(C(=O)O)c(NCc2ccco2)cc1Cl [FUROSEMIDE] | 8.56% | Not Active | concentration at 0.5 h [5]: 8.7 ng/g; concentration at 0.5 h [7]: 1730 ng/mL; Kp at 2.5 h [8]: 0.005; concentration at 2.5 h [9]: 1630 ng/mL; Kp at 0.5 h [10]: 0.005; concentration at 2.5 h [11]: 7.8 ng/g
CCCCCCNS(=O)(=O)c1cc(C(=O)O)c(NCc2ccco2)cc1Cl | 39.2% | – | –
COc1ccc(CNS(=O)(=O)c2cc(C(=O)O)c(NCc3ccco3)cc2Cl)cc1 | 27.8% | Not Active | –
O=C(O)c1ccc(F)cc1NCc1ccco1 | 12.4% | – | –
NC(=O)c1cc(C(=O)O)c(NCc2ccco2)cc1Cl | 32.4% | Not Active | –
O=C(O)c1cc(S(=O)(=O)N2CCOCC2)c(Cl)cc1NCc1ccco1 | inactive | – | –
O=C(O)c1cc(S(=O)(=O)NC2CC2)c(Cl)cc1NCc1ccco1 | 29.2% | Not Active | –
OC(c1ccc(Cl)cc1NCc1ccco1)C(F)(F)F (stereo not drawn) | 60.7% | Not Active | Activity (SIM-A9 [4]): Active; Activity (SIM-A9 [6]): Active; Activity (SIM-A9 [14]): Active; Activity (SIM-A9 [12]): Active; Activity (SIM-A9 [13]): Active
O=C(O)c1cc(C(=O)N2CCCCC2)c(Cl)cc1NCc1ccco1 | 11% | Not Active | –
CNS(=O)(=O)c1cc(C(=O)N(C)C)c(NCc2ccco2)cc1Cl | 25.2% | – | concentration at 0.5 h [5]: 61.1 ng/g; concentration at 0.5 h [7]: 302 ng/mL; Kp at 2.5 h [8]: 0.22; concentration at 2.5 h [9]: 83.2 ng/mL; Activity (SIM-A9 [2]): Active; Kp at 0.5 h [10]: 0.2; concentration at 2.5 h [11]: 18.5 ng/g

Structure (SMILES) | inhibition [1] | IC50 [3] | further results
CNS(=O)(=O)c1cc(-c2noc(=O)[nH]2)c(NCc2ccco2)cc1Cl | 20.2% | Not Active | –
CN(Cc1ccccc1)S(=O)(=O)c1cc(C(=O)O)c(NCc2ccco2)cc1Cl | inactive | – | Activity (SIM-A9 [4]): Active; concentration at 0.5 h [5]: 0.8 ng/g; Activity (SIM-A9 [6]): Active; concentration at 0.5 h [7]: 1030 ng/mL; concentration at 2.5 h [9]: 873 ng/mL; Activity (SIM-A9 [2]): Active; Kp at 0.5 h [10]: 0.0008; concentration at 2.5 h [11]: 0.1 ng/g; Activity (SIM-A9 [12]): Active; Activity (SIM-A9 [13]): Active
CNS(=O)(=O)c1cc(-c2nnn[nH]2)c(NCc2ccco2)cc1Cl | 14.1% | – | –
Cc1ccc(CNS(=O)(=O)c2cc(C(=O)O)c(NCc3ccco3)cc2Cl)cc1 | inactive | Not Active | –
CC(NS(=O)(=O)c1cc(C(=O)O)c(NCc2ccco2)cc1Cl)c1ccccc1 (stereo not drawn) | 17.6% | – | –
CNC(=O)c1cc(S(=O)(=O)NC)c(Cl)cc1NCc1ccco1 | inactive | – | Activity (SIM-A9 [2]): Active
OC(c1ccc(Cl)cc1NCc1cscn1)C(F)(F)F (stereo not drawn) | 27.9% | Not Active | –
O=C(O)c1ccc(Cl)cc1NCc1ccco1 | 20.2% | Not Active | –
CNS(=O)(=O)c1cc(C(=O)OC)c(NCc2ccco2)cc1Cl | 27.1% | – | –
COc1ccc(C(O)C(F)(F)F)c(NCc2cscn2)c1 (stereo not drawn) | 6.49% | – | –
O=C(O)c1cc(C(=O)N2CCOCC2)c(Cl)cc1NCc1ccco1 | 34% | Not Active | –
CNS(=O)(=O)c1cc(CO)c(NCc2ccco2)cc1Cl | 15% | – | –
OC(c1ccc(Br)cc1NCc1ccco1)C(F)(F)F (stereo not drawn) | 81.3% | Not Active | Activity (SIM-A9 [4]): Active; Activity (SIM-A9 [6]): Active; Activity (SIM-A9 [14]): Active; Activity (SIM-A9 [12]): Active; Activity (SIM-A9 [13]): Active
O=C(O)c1cc(S(=O)(=O)NC2CCCCC2)c(Cl)cc1NCc1ccco1 | 11.3% | – | –
O=C(O)c1cc(S(=O)(=O)NCc2ccccc2)c(Cl)cc1NCc1ccco1 | 11.8% | Not Active | –
CNC(=O)c1cc(C(=O)O)c(NCc2ccco2)cc1Cl | 19.1% | Not Active | –
COc1ccc(C(O)C(F)(F)F)c(NCc2ccco2)c1 (stereo not drawn) | 36.8% | Not Active | –
CN(C)C(=O)c1cc(C(=O)O)c(NCc2ccco2)cc1Cl | 18.4% | Not Active | –
O=C(O)c1cc(S(=O)(=O)N2CCCCC2)c(Cl)cc1NCc1ccco1 | 19.1% | Not Active | –
O=C(O)c1cc(S(=O)(=O)Nc2ccccc2)c(Cl)cc1NCc1ccco1 | 17.4% | – | –
